Where two headings read alike, the source gives them in different places.
Key:
hERG = hERG (Homo sapiens, UniProt Q12809); assay: hERG channel assay; format: cell-based
5-HT2B [1] = target: T1, 5-HT2B (Homo sapiens, UniProt P41595); assay: 5-HT2B antagonism functional assay; format: cell-based
male ICR mice [2] = assay: Functional observational battery; format: in vivo, mouse; conditions: i.v.; for FOB Home cage activity: doses with significant differences vs vehicle: CNS Activity domain, ↓ decrease vs vehicle, N = 6/dose; for FOB Gait: doses with significant differences vs vehicle / FOB Muscle tone: doses with significant differences vs vehicle / FOB Posture: doses with significant differences vs vehicle / FOB Forelimb placing: doses with significant differences vs vehicle: Muscle tone/Equilibrium domain; for FOB Approach response: doses with significant differences vs vehicle / FOB Startle response: doses with significant differences vs vehicle: Sensorimotor Reactivity domain
Method in brief: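 Male ICR mice, each given one dose only, n=6 per dose; housed at 20–22°C on a 12-h light/dark cycle with food ad libitum. Approach and startle after observer interference were scored as categorical measures. Each compound's vehicle group was pooled into one vehicle group, and each dose was compared with it. Tests: Fisher's exact (categorical), Kruskal-Wallis (ordinal), one-way ANOVA (continuous).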

5-HT2C = target: T2, 5-HT2C (Homo sapiens, UniProt P28335); assay: NIMH PDSP secondary binding assay, 5-HT2C; conditions: read-out: 5-HT2C binding affinity Ki; mean of 3 replications
T2 sequence (P28335 33-458): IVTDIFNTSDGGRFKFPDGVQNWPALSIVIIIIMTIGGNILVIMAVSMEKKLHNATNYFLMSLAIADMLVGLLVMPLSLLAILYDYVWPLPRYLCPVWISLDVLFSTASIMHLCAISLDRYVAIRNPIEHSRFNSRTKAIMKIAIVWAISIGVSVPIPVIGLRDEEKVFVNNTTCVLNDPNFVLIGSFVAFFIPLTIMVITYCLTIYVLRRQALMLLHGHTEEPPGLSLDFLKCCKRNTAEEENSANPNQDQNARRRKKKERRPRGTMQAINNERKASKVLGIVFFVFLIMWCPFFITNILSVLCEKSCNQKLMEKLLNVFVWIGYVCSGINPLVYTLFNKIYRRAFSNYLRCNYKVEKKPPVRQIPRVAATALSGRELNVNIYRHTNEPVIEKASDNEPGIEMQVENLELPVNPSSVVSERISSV

5-HT2B [3] = target: T1, 5-HT2B; assay: NIMH PDSP secondary binding assay, 5-HT2B
GABA: PBR = GABA: PBR (Rattus norvegicus, UniProt P16257); assay: NIMH PDSP secondary binding assay, PBR; design: species or system human
Chain of GABA: PBR (P16257 whole entry): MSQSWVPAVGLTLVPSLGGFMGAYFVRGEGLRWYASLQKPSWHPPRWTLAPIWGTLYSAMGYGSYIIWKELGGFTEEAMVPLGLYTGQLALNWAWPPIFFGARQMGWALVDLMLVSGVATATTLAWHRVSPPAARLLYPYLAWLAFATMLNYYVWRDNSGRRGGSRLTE

male ICR mice [4] = assay: FOB, cannabinoid receptor antagonism of 3 mg/kg JWH-018 effects; format: in vivo, mouse
male C57/Bl6J mice = assay: Drug discrimination, mice trained to discriminate 0.3 mg/kg JWH-018 from vehicle; format: in vivo, mouse
5-HT6 = 5-HT6 (Homo sapiens, UniProt P50406); assay: NIMH PDSP secondary binding assay, 5-HT6; conditions: read-out: 5-HT6 binding affinity Ki; mean of 3 replications
Chain of 5-HT6 (P50406 whole entry): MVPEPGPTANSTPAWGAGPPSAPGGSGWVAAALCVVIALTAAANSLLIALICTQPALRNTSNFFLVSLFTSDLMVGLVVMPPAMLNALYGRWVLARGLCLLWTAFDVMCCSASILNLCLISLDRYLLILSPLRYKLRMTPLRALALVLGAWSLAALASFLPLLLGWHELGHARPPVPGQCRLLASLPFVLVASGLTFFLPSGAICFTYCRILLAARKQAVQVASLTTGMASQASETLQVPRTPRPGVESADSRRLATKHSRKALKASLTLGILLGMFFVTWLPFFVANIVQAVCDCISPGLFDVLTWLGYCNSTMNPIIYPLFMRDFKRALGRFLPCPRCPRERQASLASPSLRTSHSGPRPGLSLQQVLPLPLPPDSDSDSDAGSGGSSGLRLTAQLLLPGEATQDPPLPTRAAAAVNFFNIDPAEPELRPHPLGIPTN

[5] = inhibition of hERG channels, mean of 3 replicates
[6] = categorical, ---- no significant effect
[7] = read-out: 5-HT2B binding affinity Ki, mean of 3 replications
[8] = read-out: hERG Channels EC50, inhibition of hERG channels, mean of 3 replicates
[9] = read-out: 5-HT2B Antagonism IC50, mean of 3 replicates
[10] = Autonomic Effects domain, categorical, ---- no significant effect
[11] = CNS Excitability domain, ↑ increase vs vehicle, ---- no significant effect

T1 sequence (P41595 whole entry, the tested form may be a part): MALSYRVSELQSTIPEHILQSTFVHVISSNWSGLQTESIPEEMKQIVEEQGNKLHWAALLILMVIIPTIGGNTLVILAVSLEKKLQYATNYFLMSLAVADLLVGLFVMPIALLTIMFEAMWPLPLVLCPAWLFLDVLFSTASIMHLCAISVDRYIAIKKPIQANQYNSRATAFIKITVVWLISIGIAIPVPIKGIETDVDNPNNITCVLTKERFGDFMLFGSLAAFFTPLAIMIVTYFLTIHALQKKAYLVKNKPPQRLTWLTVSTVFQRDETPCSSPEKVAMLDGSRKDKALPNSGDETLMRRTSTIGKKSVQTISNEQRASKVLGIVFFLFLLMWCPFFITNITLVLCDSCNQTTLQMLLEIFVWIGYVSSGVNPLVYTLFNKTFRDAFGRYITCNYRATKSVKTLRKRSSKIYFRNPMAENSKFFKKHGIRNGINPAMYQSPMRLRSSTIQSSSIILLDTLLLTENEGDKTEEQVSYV
Chain of hERG (Q12809 whole entry): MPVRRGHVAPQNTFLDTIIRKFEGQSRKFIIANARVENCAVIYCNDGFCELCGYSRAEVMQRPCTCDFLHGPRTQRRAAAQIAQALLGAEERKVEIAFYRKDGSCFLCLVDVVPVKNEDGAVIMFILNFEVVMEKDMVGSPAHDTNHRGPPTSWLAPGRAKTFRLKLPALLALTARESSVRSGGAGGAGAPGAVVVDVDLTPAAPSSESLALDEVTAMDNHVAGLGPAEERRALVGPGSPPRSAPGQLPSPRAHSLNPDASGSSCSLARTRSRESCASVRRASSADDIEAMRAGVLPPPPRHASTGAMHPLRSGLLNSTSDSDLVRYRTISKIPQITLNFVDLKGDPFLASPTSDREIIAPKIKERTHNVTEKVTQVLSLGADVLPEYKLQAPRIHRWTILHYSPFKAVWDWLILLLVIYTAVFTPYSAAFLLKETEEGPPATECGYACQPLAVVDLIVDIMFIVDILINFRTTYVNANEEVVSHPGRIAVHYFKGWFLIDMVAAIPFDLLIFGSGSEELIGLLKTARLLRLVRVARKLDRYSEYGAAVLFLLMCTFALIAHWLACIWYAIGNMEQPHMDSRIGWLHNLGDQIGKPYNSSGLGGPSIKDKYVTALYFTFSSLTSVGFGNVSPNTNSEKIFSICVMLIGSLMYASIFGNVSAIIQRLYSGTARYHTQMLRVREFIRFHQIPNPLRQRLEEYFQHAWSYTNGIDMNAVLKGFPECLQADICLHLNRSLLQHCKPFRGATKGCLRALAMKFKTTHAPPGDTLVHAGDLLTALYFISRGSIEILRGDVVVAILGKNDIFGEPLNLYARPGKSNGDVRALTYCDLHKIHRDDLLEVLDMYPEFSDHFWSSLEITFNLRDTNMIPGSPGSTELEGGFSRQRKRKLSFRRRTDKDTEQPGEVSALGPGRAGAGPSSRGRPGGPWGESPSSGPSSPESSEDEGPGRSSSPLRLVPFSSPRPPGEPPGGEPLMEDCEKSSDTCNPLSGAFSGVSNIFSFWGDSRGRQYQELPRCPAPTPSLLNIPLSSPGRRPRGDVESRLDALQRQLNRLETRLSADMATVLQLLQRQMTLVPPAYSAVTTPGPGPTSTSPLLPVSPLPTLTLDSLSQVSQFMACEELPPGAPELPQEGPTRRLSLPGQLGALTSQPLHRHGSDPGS

With CCCCCn1cc(C(=O)c2ccc(OC)c3ccccc23)c2ccccc21 [JWH-081] the “hERG Channels EC50” value (hERG; [5]) was “Not active”, the “hERG Channels Emax” value (hERG; [5]) was “lacked efficacy” and the “5-HT2B Antagonism IC50” value (5-HT2B [1]; mean of 3 replicates) was “Not active”. For the same compound, the “FOB Home cage activity: doses with significant differences vs vehicle” value (male ICR mice [2]) was “↓ (0.1-1) mg/kg”, the “FOB Gait: doses with significant differences vs vehicle” value (male ICR mice [2]; [6]) was “(0.3-1) mg/kg” and the “FOB Muscle tone: doses with significant differences vs vehicle” value (male ICR mice [2]; [6]) was “(0.3) mg/kg”. For the same compound, the “FOB Posture: doses with significant differences vs vehicle” value (male ICR mice [2]; [6]) was “(0.3-1) mg/kg”, the “FOB Approach response: doses with significant differences vs vehicle” value (male ICR mice [2]; [6]) was “(1) mg/kg” and the “FOB Startle response: doses with significant differences vs vehicle” value (male ICR mice [2]; [6]) was “(1) mg/kg”.

CCCCCn1cc(C(=O)Cc2ccccc2)c2ccccc21 [JWH-167] was tested, and the Ki (5-HT2C) was 4.82 µM, the Ki (5-HT2B [3]; [7]) was 1.25 µM and the “hERG Channels Emax” value (hERG; [5]) was 81%. The EC50 (hERG; [8]) was 13.8 µM, the “5-HT2B Antagonism Emax” value (5-HT2B [1]; mean of 3 replicates) was 100% and the IC50 (5-HT2B [1]; [9]) was 47.7 µM. The “FOB Exophthalmus: doses with significant differences vs vehicle” value (male ICR mice [2]; [10]) was “(1) mg/kg”, the “FOB Piloerection: doses with significant differences vs vehicle” value (male ICR mice [2]; [10]) was “(10-30) mg/kg” and the “FOB Home cage activity: doses with significant differences vs vehicle” value (male ICR mice [2]) was “↓ (3-30) mg/kg”. For the same compound, the “FOB Tonus: doses with significant differences vs vehicle” value (male ICR mice [2]; [11]) was “↑ (10) mg/kg”, the “FOB Forelimb placing: doses with significant differences vs vehicle” value (male ICR mice [2]; [6]) was “(10-30) mg/kg” and the “FOB Gait: doses with significant differences vs vehicle” value (male ICR mice [2]; [6]) was “(3-30) mg/kg”. For the same compound, the “FOB Muscle tone: doses with significant differences vs vehicle” value (male ICR mice [2]; [6]) was “(3-30) mg/kg”, the “FOB Posture: doses with significant differences vs vehicle” value (male ICR mice [2]; [6]) was “(1-30) mg/kg” and the “FOB Approach response: doses with significant differences vs vehicle” value (male ICR mice [2]; [6]) was “(3-30) mg/kg”. The “FOB Startle response: doses with significant differences vs vehicle” value (male ICR mice [2]; [6]) was “(3-30) mg/kg”.

For CCCCCn1cc(C(=O)c2cccc3ccccc23)c2ccccc21 [JWH-018, 1-pentyl-3-(1-naphthoyl)indole], the Ki (GABA: PBR) was 0.673 µM, the Ki (5-HT2B [3]) was 0.316 µM and the “Muscle tone in FOB antagonism study” value (male ICR mice [4]; 3 mg/kg JWH-018 i.v. alone, or co-administration of 3 mg/kg rimonabant i.p.) was “Hypertonia”. The EC50 (hERG) was 236 µM, the Emax (hERG; human, stably transfected cell line expressing hERG channels) was 100% and the “hERG Channels Emax” value (hERG; [5]) was “Full efficacy”. For the same compound, the IC50 (5-HT2B [1]) was 33.2 µM, the Emax (5-HT2B [1]; read-out: 5-HT2B Antagonism Emax) was 100% and the “Responding on the JWH-018-associated lever at the training dose” value (male C57/Bl6J mice; 0.3 mg/kg JWH-018) was over 85%. For the same compound, the “Response rates compared to vehicle” value (male C57/Bl6J mice; 1 mg/kg JWH-018, 10 mg/kg THC, JWH-073 across the dose range tested) was “significantly decreased response rates”, the “Substitution for the 0.3 mg/kg JWH-018 training dose” value (male C57/Bl6J mice; percentage of responses on JWH-018-associated lever, i.p.) was “fully and dose-dependently substituted” and the “FOB Home cage activity: doses with significant differences vs vehicle” value (male ICR mice [2]) was “↓ (0.1-3) mg/kg”. The “FOB Clonus: doses with significant differences vs vehicle” value (male ICR mice [2]; [11]) was “↑ (0.3) mg/kg”, the “FOB Tail elevation: doses with significant differences vs vehicle” value (male ICR mice [2]; [11]) was “↑ (1) mg/kg” and the “FOB Tonus: doses with significant differences vs vehicle” value (male ICR mice [2]; [11]) was “↑ (1) mg/kg”. For the same compound, the “FOB Forelimb placing: doses with significant differences vs vehicle” value (male ICR mice [2]; [6]) was “(3) mg/kg”, the “FOB Gait: doses with significant differences vs vehicle” value (male ICR mice [2]; [6]) was “(0.1-3) mg/kg” and the “FOB Muscle tone: doses with significant differences vs vehicle” value (male ICR mice [2]; [6]) was “(0.1-3) mg/kg”. The “FOB Posture: doses with significant differences vs vehicle” value (male ICR mice [2]; [6]) was “(0.1-3) mg/kg”, the “FOB Approach response: doses with significant differences vs vehicle” value (male ICR mice [2]; [6]) was “(0.3-3) mg/kg” and the “FOB Startle response: doses with significant differences vs vehicle” value (male ICR mice [2]; [6]) was “(3) mg/kg”.

SR144528 [reference compound] was tested, and the “FOB selected measures, antagonist 3 mg/kg i.p. plus vehicle” value (male ICR mice [4]; rimonabant/vehicle and SR144528/vehicle groups, all mice) was “Normal responses”.

With O=C(c1cccc2ccccc12)c1cn(CCCCCF)c2ccccc12 [AM-2201] the Ki (5-HT2B [3]; [7]) was 0.192 µM, the “hERG Channels Emax” value (hERG; [5]) was 70% and the EC50 (hERG; [8]) was 3.35 µM. For the same compound, the Ki (5-HT6) was 0.693 µM, the “5-HT2B Antagonism Emax” value (5-HT2B [1]; mean of 3 replicates) was 100% and the IC50 (5-HT2B [1]; [9]) was 23.9 µM. The “FOB Home cage activity: doses with significant differences vs vehicle” value (male ICR mice [2]) was “↓ (0.03-1) mg/kg”, the “FOB Tonus: doses with significant differences vs vehicle” value (male ICR mice [2]; [11]) was “↑ (0.3-1) mg/kg” and the “FOB Muscle tone: doses with significant differences vs vehicle” value (male ICR mice [2]; [6]) was “(0.1-1) mg/kg”. For the same compound, the “FOB Posture: doses with significant differences vs vehicle” value (male ICR mice [2]; [6]) was “(0.03-1) mg/kg” and the “FOB Approach response: doses with significant differences vs vehicle” value (male ICR mice [2]; [6]) was “(0.1-1) mg/kg”.

From publication PMC5028280 (Neuropharmacology, 2016)
